A short description of data set [1]: folding enthalpy; higher = less favourable; fluorescence melt of hairpins on a sequencing array, two-state fit. As to conditions: sodium 0.088 M. A digest of the protocol: (§1)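 Melting temperature and folding enthalpy were derived from bootstrapped two-state fits. The fitted temperatures were raised by 9.35 °C to agree with UV melts, and four replicates were combined by inverse variance. The underlying data were Cy3 fluorescence images of library hairpins, with annealed Cy3 and quencher oligos, on a sequenced MiSeq flow cell in 50 mM Na-HEPES pH 8.0, 25 mM NaCl, taken in 2.5 °C steps up to 60 °C, normalised to pre-quench Cy3 and to control constructs.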

Data set [2] in a line: melting temperature; fluorescence melt of hairpins on a sequencing array, two-state fit, raised by 9.35 °C to match UV melts. The conditions noted are these: sodium 0.088 M. Summed up:
as §1

For the sequence GATCTCACAAGAGATC ((((((....)))))), the folding enthalpy in data set [1] was -38.7 kcal/mol. The Tm in data set [2] worked out at 53.7 °C.
Turning to GAAATAGGAAACTGTTTC ((((.((....)).)))), the folding enthalpy in data set [1] is -21.3 kcal/mol. Moreover, in data set [2], the Tm turned out to be 36.1 °C.
On to GATCTAAAACTAGATC ((((((....)))))), for which the folding enthalpy in data set [1] was -21.1 kcal/mol. In data set [2], the Tm stood at 31.1 °C.
The corresponding values for GCCTTAGGAAACCAAGGC (((((.(....).))))) are -27.4 kcal/mol and 45.2 °C.
As to GGTGACGAAAGTCGGACC ((((((....)))..))), the folding enthalpy in data set [1] is -15.8 kcal/mol. The Tm in data set [2] was determined as 42.1 °C.
With GATCTGACGCCAGATC ((((((....)))))), the folding enthalpy in data set [1] was -33.5 kcal/mol. In addition, the Tm in data set [2] was determined as 48.6 °C.
Consider GTCTCGGGAAACTGAGAC (((((.(....).))))), for which, in data set [1], the folding enthalpy was -42.9 kcal/mol. For the same sequence, the Tm in data set [2] was determined as 51.5 °C.
For GAGTCGCGAAAGCGTCTC (((.(((....))).))), in that order: -22.3 kcal/mol and 54.7 °C.
The corresponding values for GTAATGGGAAACCACTAC (((.(((....))).))) are -15.9 kcal/mol and 27.6 °C.
GCCTTGCGAAAGCTTGGC (((..((....))..))): the folding enthalpy in data set [1] was -20.9 kcal/mol. Also, the Tm in data set [2] is 60 °C.
Take GAAGGACGAAAGTCATTC (((.(((....))).))): the folding enthalpy in data set [1] is -30.8 kcal/mol. Also, the Tm in data set [2] was found to be 52.1 °C.
Turning to GACCACGAAAGTGATGTC ((((((....)))..))), the folding enthalpy in data set [1] was -17.6 kcal/mol. In addition, the Tm in data set [2] came out at 38.3 °C.
With GCGATAGTCGC ((((...)))), the folding enthalpy in data set [1] is -14 kcal/mol. In data set [2], the Tm turned out to be 52.5 °C.
With GATCCGACCACGGATC ((((((....)))))), the folding enthalpy in data set [1] was -36.9 kcal/mol. In data set [2], the Tm worked out at 61.3 °C.
For the sequence GACCCGACGAAAGTCGTC (((..(((....)))))), the folding enthalpy in data set [1] was -6.62 kcal/mol. Also, the Tm in data set [2] stood at 25.9 °C.
For GAGGGGACGAAAGTCCTC (((..(((....)))))), the folding enthalpy in data set [1] was -8.85 kcal/mol. In addition, the Tm in data set [2] amounted to 41.2 °C.
Take GCAAAGGGAAACTTTTGC (((((.(....).))))): in data set [1], the folding enthalpy is -26.8 kcal/mol. Further, the Tm in data set [2] amounted to 41 °C.
As for GCGTAGTGACGC ((((....)))), the folding enthalpy in data set [1] was -15.4 kcal/mol. In data set [2], the Tm is 53.7 °C.
GGCGCGGCGAAAGCCGCC (((..(((....)))))): in data set [1], the folding enthalpy is -5.51 kcal/mol. The Tm in data set [2] is 48.6 °C.
For GCGTAGAAATACGC (((((....))))), in that order: -25.1 kcal/mol and 55.2 °C.
Regarding GTATCCGGAAACAGATAC (((((.(....).))))), in data set [1], the folding enthalpy is -23.4 kcal/mol. Further, the Tm in data set [2] turned out to be 31.7 °C.
For the sequence GCTCTCGAAAGAGTAAGC ((((((....)))..))), in data set [1], the folding enthalpy is -22.6 kcal/mol. For the same sequence, in data set [2], the Tm stood at 39.7 °C.
Take GATCCGCAAACGGATC ((((((....)))))): in data set [1], the folding enthalpy was -42.2 kcal/mol. For the same sequence, in data set [2], the Tm was found to be 58 °C.
Take GGTACGGCGAAAGCCACC (((..(((....)))))): the folding enthalpy in data set [1] is -10.6 kcal/mol. For the same sequence, the Tm in data set [2] stood at 38.1 °C.
Consider GGCCTTTCGAAAGAAGCC (((..(((....)))))), for which, in data set [1], the folding enthalpy is -29.9 kcal/mol. Moreover, the Tm in data set [2] was 37.2 °C.
Turning to GTCCAACGAAAGTTAGAC (((.(((....))).))), the folding enthalpy in data set [1] was -29.6 kcal/mol. Moreover, the Tm in data set [2] stood at 38.5 °C.
As to GCCACCGCGAAAGCGGGC (((..(((....)))))), the folding enthalpy in data set [1] was -7.35 kcal/mol. Besides, the Tm in data set [2] was found to be 47.5 °C.
In the case of GCTTTGCGAAAGCAGAGC (((.(((....))).))), in data set [1], the folding enthalpy is -43.8 kcal/mol. In data set [2], the Tm was 56.5 °C.
The corresponding values for GATTTGCGAAAGCACATC (((.(((....))).))) are -19.9 kcal/mol and 43.9 °C.
Take GGGGCTGCGAAAGCACCC (((..(((....)))))): the folding enthalpy in data set [1] was -24.5 kcal/mol. Besides, the Tm in data set [2] came out at 62.5 °C.
Regarding GACATGGGAAACCATGCC (.(((((....))))).), the folding enthalpy in data set [1] is -15.1 kcal/mol. Moreover, the Tm in data set [2] is 42.8 °C.
With GACGGCCGAAAGGCGGTC (((.(((....))).))), in data set [1], the folding enthalpy is -25.1 kcal/mol. In addition, the Tm in data set [2] was found to be 67.9 °C.
Take GGAGCCGGAAACGACTCC ((((.((....)).)))): the folding enthalpy in data set [1] was -55.2 kcal/mol. In data set [2], the Tm came out at 52 °C.
For GCGAACGAAAGTTGACGC ((((((....)))..))), in that order: -23 kcal/mol and 44.1 °C.
Regarding GCCCGTCGAAAGACTGGC (((.(((....))).))), the folding enthalpy in data set [1] was -48.7 kcal/mol. Further, the Tm in data set [2] is 55.4 °C.
With GGCATGGGAAACCACGCC (((.(((....))).))), the folding enthalpy in data set [1] was -35.2 kcal/mol. Moreover, the Tm in data set [2] amounted to 49.4 °C.
In the case of GCGTACGGAAACGTGCGC (((.(((....))).))), the folding enthalpy in data set [1] was -54.1 kcal/mol. Besides, the Tm in data set [2] was 64.6 °C.
For GGATTAACGAAAGTTTCC (((..(((....)))))), in that order: -19.4 kcal/mol and 28.2 °C.
Take GCTTGCGAAAGCAATAGC ((((((....)))..))): in data set [1], the folding enthalpy is -15.3 kcal/mol. Further, in data set [2], the Tm was determined as 47.1 °C.
As to GAGCGAGGAAACTTGCTC ((((.((....)).)))), in data set [1], the folding enthalpy is -25.1 kcal/mol. In addition, the Tm in data set [2] was 52.2 °C.
For GCCGCGCGAAAGCGATGC ((..(((....)))..)), in that order: -15.2 kcal/mol and 45.3 °C.
Regarding GATGTGGGAAACCACACC (.(((((....))))).), the folding enthalpy in data set [1] is -14.1 kcal/mol. Besides, the Tm in data set [2] was determined as 39 °C.
For GGTGTGCGAAAGCAAACC (((.(((....))).))), the folding enthalpy in data set [1] is -35.5 kcal/mol. Moreover, the Tm in data set [2] stood at 56 °C.
For the sequence GAATACGGAAACGTACTC ((.((((....)))).)), in data set [1], the folding enthalpy is -9.11 kcal/mol. Further, the Tm in data set [2] is 28.4 °C.
For GATCTTCTCGAAGATC ((((((....)))))), in that order: -39 kcal/mol and 51.8 °C.
As for GTTTCGGGAAACCGGAAC (((.(((....))).))), the folding enthalpy in data set [1] was -35.2 kcal/mol. Besides, in data set [2], the Tm was found to be 49.6 °C.
As for CGATCCGGAAACGGCTCG (((.(((....))).))), the folding enthalpy in data set [1] is -28.7 kcal/mol. Moreover, in data set [2], the Tm stood at 48.1 °C.
In the case of GCTGCGCGAAAGCGAAGC (((.(((....))).))), the folding enthalpy in data set [1] is -29.7 kcal/mol. The Tm in data set [2] amounted to 69.1 °C.
The corresponding values for GCTTGGCGAAAGCGAAGC ((((.((....)).)))) are -18.6 kcal/mol and 60.4 °C.
For the sequence GATCATCTTATGATC ((((((...)))))), the folding enthalpy in data set [1] was -34.7 kcal/mol. The Tm in data set [2] worked out at 49.8 °C.
GGAGATCGAAAGATTCC (((.(((....)))))): the folding enthalpy in data set [1] is -18.9 kcal/mol. In addition, the Tm in data set [2] came to 36 °C.
With GGACCCGAAAGGGCGTCC ((((((....)))..))), the folding enthalpy in data set [1] was -16.7 kcal/mol. Besides, in data set [2], the Tm stood at 49.1 °C.
Consider GCGATGGGAAACCGTCGC ((((.((....)).)))), for which the folding enthalpy in data set [1] is -50.2 kcal/mol. In addition, the Tm in data set [2] turned out to be 58.9 °C.
In the case of GGAACAGAAATGTTCC ((((((....)))))), in data set [1], the folding enthalpy is -39 kcal/mol. Besides, the Tm in data set [2] turned out to be 54.9 °C.
Consider GATCAACAGCTTGATC ((((((....)))))), for which the folding enthalpy in data set [1] is -29.1 kcal/mol. For the same sequence, in data set [2], the Tm amounted to 39.5 °C.
GAGTAACGAAAGTTCTC (((.(((....)))))): in data set [1], the folding enthalpy was -21.9 kcal/mol. For the same sequence, the Tm in data set [2] was 37.1 °C.
Consider GATCACCGTAGTGATC ((((((....)))))), for which the folding enthalpy in data set [1] was -51.1 kcal/mol. The Tm in data set [2] amounted to 57 °C.
The corresponding values for GCTTGGCGAAAGCCAGGC ((.((((....)))).)) are -23.5 kcal/mol and 66.4 °C.
The corresponding values for GCCTTGAAAAAGGC (((((....))))) are -24.4 kcal/mol and 58.1 °C.
For the sequence CGAGCGGAAACGCCTCG ((((((....))).))), the folding enthalpy in data set [1] was -29.6 kcal/mol. Also, in data set [2], the Tm is 52.3 °C.
For GAGATCCGAAAGGAACTC (((.(((....))).))), in data set [1], the folding enthalpy is -32.2 kcal/mol. Besides, the Tm in data set [2] is 50.2 °C.
The corresponding values for GTCTGCGAAAGCATTGAC ((((((....)))..))) are -14 kcal/mol and 40.2 °C.
The corresponding values for GGAGTCGGAAACAACTCC (((((.(....).))))) are -32.6 kcal/mol and 41.5 °C.
For GCCCAAACGAAAGTTGGC (((..(((....)))))), in that order: -19.2 kcal/mol and 45 °C.
Turning to GGTCAACGAAAGTTTACC (((.(((....))).))), the folding enthalpy in data set [1] was -28.8 kcal/mol. In data set [2], the Tm is 42.8 °C.
GCGACCGAAAGGTTTCGC ((((((....)))..))): the folding enthalpy in data set [1] is -24.1 kcal/mol. For the same sequence, the Tm in data set [2] worked out at 49 °C.
For GATCCCCAACGGGATC ((((((....)))))), in data set [1], the folding enthalpy was -29.7 kcal/mol. Moreover, the Tm in data set [2] stood at 57.2 °C.
In the case of GCCCGGCGAAAGCAAGGC (((..((....))..))), the folding enthalpy in data set [1] was -18.6 kcal/mol. Moreover, the Tm in data set [2] stood at 59 °C.
Turning to GGGCGAACGAAAGTTCCC (((..(((....)))))), the folding enthalpy in data set [1] is -15.4 kcal/mol. Further, the Tm in data set [2] was 45.2 °C.
For GCAGCCGGAAACGGTTGC (((.(((....))).))), in that order: -50.1 kcal/mol and 64.8 °C.
With TGATTGAAAAATCA (((((....))))), in data set [1], the folding enthalpy is -10.1 kcal/mol. The Tm in data set [2] stood at 27.4 °C.
On to GTCAGCGAAAGCTGGGAC ((((((....)))..))), for which, in data set [1], the folding enthalpy is -9.13 kcal/mol. Moreover, the Tm in data set [2] was found to be 40.2 °C.
On to GTATGAGGAAACCCATAC (((((.(....).))))), for which the folding enthalpy in data set [1] is -30.3 kcal/mol. Moreover, the Tm in data set [2] is 35.3 °C.
GCTTCGAAAGAAGC (((((....))))): the folding enthalpy in data set [1] was -26.6 kcal/mol. The Tm in data set [2] was 66.8 °C.

The values are drawn from the array DNA melting data of Ke et al. (doi:10.1101/2024.01.08.574731).
